Experimental data reported in BindingDB's records for doi:10.1016/j.bmcl.2007.03.101 (Eli Lilly, 2007).

Molecular target: T1, 5-hydroxytryptamine receptor 1A (Homo sapiens, UniProt P08908)
T1 sequence (P08908 whole entry): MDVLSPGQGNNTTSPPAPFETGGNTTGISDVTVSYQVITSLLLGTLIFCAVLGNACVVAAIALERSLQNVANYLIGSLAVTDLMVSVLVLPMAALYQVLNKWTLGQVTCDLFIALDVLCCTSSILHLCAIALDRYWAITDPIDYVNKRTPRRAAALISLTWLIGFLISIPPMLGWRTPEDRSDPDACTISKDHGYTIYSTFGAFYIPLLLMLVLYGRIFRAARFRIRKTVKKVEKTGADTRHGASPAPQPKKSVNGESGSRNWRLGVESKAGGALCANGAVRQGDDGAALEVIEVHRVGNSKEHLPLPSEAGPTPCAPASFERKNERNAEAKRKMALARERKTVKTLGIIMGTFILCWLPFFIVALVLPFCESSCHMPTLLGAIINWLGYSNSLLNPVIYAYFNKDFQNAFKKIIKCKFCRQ
Test: Displacement of [3H]8-OH-DPAT from human 5HT1A expressed in LM(tk-) cells
How it was run: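 Human 5-HT1A was cloned into L-M(tk-) cells, and membrane homogenates were prepared. Binding used [3H]-8-OH-DPAT as radioligand. Ki (nM) is the mean of runs in triplicate.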

SMILES: C[C@H]1CN(c2cccc3cc(F)ccc23)CCN1CC[C@H]1OCC2=CC(C(N)=O)=CCC21 (stereo partly drawn) [(1R)-1-(2-((S)-4-(6-fluoronaphthalen-1-yl)-2-methylpiperazin-1-yl)ethyl)-1,3,7,7a-tetrahydroisobenzofuran-5-carboxamide]
- Ki: 0.013 µM
